Data on 16 molecules can be found in PubChem BioAssay AID588365 (Broad Institute, 2011).

SMILES strings stand for the structures. The source made the active and inactive calls.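 How the source made its calls: active means compounds lowering cell ATP signal whose fitted half-maximal concentration is at most ten times the top tested dose; inconclusive means flat curve losing 30 to 70 percent, or poor fit; inactive means the rest.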

Tested on in one test: not listed separately
The test is described as follows: HeLa cell cytotoxicity, dose response, cytotoxicity control, CellTiter-Glo, 24 h, dry powder (AID 588365). The note with it: HeLa viability, CellTiter-Glo ATP luminescence, 24 h; at 35 µM (top of the series). In short, it runs like this: (§1)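 Assay system: human HeLa cell line, viability by cellular ATP; buffer or medium: phenol-red-free DMEM, 10% FBS; dosing: compound concentration series, added one day after seeding; times: 24 h compound exposure, 37 °C, then 10 min reagent, RT; technique: CellTiter-Glo ATP luminescence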
In general terms: In ATP-based viability assays light output follows the ATP content of the culture.
In the case of `Nc1c(/C=C2\C=CC(=O)C(O)=C2)c(=O)nc2sc(CC(=O)N3CCCCC3)nn12`, the activity change, negative = cytotoxicity is -8.24% (inactive).

On to `COC(=O)c1ccccc1NC(=O)CCS(=O)(=O)c1ccc(Br)cc1`, for which the activity change, negative = cytotoxicity was -2.03% (inactive).

As for `O=C(O)C1Nc2c(O)cc(Cl)c([N+](=O)[O-])c2C2C=CCC12` (stereo unspecified), the activity change, negative = cytotoxicity was -4.48% (inactive).

Consider `CCC(=O)Oc1ccc2c(c1)O/C(=C\c1ccco1)C2=O`, for which the activity change, negative = cytotoxicity was -1.46% (inactive).

Take `CC1=NN(c2cccc(C(=O)O)c2)C(=O)/C1=C\C=C\c1ccco1`: the activity change, negative = cytotoxicity is -14.3% (inactive).

As to `O=C1CCCC(O)=C1N=Nc1ccc(C(=O)O)cc1`, the activity change, negative = cytotoxicity was -7.5% (inactive).

In the case of `O=C1/C(=C/c2ccco2)Oc2c1ccc(O)c2CN1CCCCC1`, the activity change, negative = cytotoxicity was 4.06% (inactive).

As for `O=C(O)CC(C(=O)O)N1C(=O)/C(=C/C=C/c2ccco2)SC1=S` (stereo unspecified), the activity change, negative = cytotoxicity was 4.8% (inactive).

`CSc1ccc(/C=N/Nc2cccc(C(=O)O)c2)cc1`: the activity change, negative = cytotoxicity was -3.96% (inactive).

Turning to `CN(C)S(=O)(=O)c1cc(C(=O)NC2CCSc3ccccc32)ccc1Cl` (stereo unspecified), the activity change, negative = cytotoxicity is -9.03% (inactive).

As to `Nc1c(C(=O)Nc2ccccc2F)sc2nc(Cc3ccccc3)cc(C(F)(F)F)c12`, the activity change, negative = cytotoxicity is 0.381% (inactive).

Take `Clc1ccc(-c2nnc3sc(-c4ccc(Br)o4)nn23)cc1`: the activity change, negative = cytotoxicity is -0.723% (inactive).

Consider `O=C(O)CCCCCn1c(SCC(=O)c2ccc(O)c(O)c2)nc2ccsc2c1=O`, for which the activity change, negative = cytotoxicity was -3.5% (inactive).

Take `CC1(C)[C@@H](O[C@H]2O[C@H](C(=O)O)[C@@H](O)[C@H](O)[C@H]2O[C@@H]2O[C@H](C(=O)O)[C@@H](O)[C@H](O)[C@H]2O)CC[C@]2(C)[C@H]3C(=O)C=C4[C@@H]5C[C@@](C)(C(=O)O)CC[C@]5(C)CC[C@@]4(C)[C@]3(C)CC[C@@H]12`: the activity change, negative = cytotoxicity was -1.78% (inactive).

A further test has as its system HeLa viability, CellTiter-Glo ATP luminescence, 24 h. Described as above.
Settings: not given
The essentials:
as §1
Turning to `O=c1c(O)cccc2cc(O)c(O)c(O)c12`, the AC50 – broadly, the midpoint of the concentration-response curve, whichever way the signal moves – is 16.1 µM.

Take `O=C(O)CCNc1ccc(NCCC(=O)O)c2c1C(=O)c1ccccc1C2=O`: the AC50 was 36.1 µM.
